A1 inh: inhibitors of the anti-apoptotic protein A1, read as caspase activation; actives 0.066% (n = 330,000); AID 2462; caspase activation, % (no concentration beside the values); MEF A1-2A-BIM cells, Caspase-Glo 3/7 luminescence, 3 h; percent of clofoctol response, vehicle zero;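 active = over half of replicate activation scores above 10%, or exactly half above 10 with the replicate mean above 10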
sPLA2-III inh: Blocks human group III sPLA2 activity | QFRET BODIPY PC-A2 liposome hydrolysis, fluorescence | inhibition, % at 12.2 µM | actives 0.56% (n = 370,000) | AID 743126;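 active = inhibition above mean plus 3 SD of compounds lying within the high and low control bounds, cut at about 19% in these data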
MC4R ag barr: human MC4R agonism via beta-arrestin; activation, % at 8.9 µM; U2OS MC4R beta-arrestin complementation, luminescence; percent of melanotan II response, DMSO zero; P32245; actives 0.98% (n = 360,000); AID 540308;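 active = activation above a per-plate cutoff, the mean activation of sample wells on that plate plus 3 SD, cut at about 8% in these data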
Target sequence (P32245 whole entry, looked up): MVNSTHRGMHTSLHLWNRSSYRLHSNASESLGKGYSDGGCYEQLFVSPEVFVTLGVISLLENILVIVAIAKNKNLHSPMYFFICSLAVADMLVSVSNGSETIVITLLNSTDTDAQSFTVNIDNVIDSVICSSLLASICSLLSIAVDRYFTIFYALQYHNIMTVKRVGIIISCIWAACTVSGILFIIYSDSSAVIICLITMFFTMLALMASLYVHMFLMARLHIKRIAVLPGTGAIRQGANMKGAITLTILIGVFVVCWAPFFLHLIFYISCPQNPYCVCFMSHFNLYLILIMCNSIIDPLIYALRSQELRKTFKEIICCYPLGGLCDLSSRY
NTR1 agonist: agonists of human neurotensin receptor NTR1 | NTR1-U2OS beta-arrestin-GFP spot imaging, agonist mode | activation, % at 20 µM | P30989 | AID 493036 | actives 0.17% (n = 330,000);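 active = activation at or above 40% of the spot to cytoplasm intensity ratio, with at least 20 cells analyzed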
Target sequence (P30989 whole entry, looked up): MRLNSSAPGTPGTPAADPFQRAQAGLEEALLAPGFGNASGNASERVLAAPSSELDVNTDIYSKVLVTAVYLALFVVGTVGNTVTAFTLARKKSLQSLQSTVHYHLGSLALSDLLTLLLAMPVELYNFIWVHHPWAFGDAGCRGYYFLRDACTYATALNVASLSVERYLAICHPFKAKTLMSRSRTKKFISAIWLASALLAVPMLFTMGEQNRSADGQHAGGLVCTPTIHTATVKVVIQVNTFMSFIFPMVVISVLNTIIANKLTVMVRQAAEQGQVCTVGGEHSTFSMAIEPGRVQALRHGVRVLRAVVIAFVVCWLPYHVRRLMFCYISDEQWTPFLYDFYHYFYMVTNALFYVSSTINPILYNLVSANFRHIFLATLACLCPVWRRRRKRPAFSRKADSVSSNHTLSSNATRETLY
Exocytosis inh: lytic granule exocytosis inhibition; TALL-104 LAMP-1 surface exposure, flow cytometry; cells stimulated with thapsigargin and PMA; inhibition, % at 10 µM; actives 0.66% (n = 360,000); AID 651702;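 active = inhibition above about 55%, limit read from the data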
MC4R antag cAMP: antagonists of human melanocortin 4 receptor (MC4R); MC4R-expressing cells, MTII-stimulated cAMP, LANCE TR-FRET; inhibition, % at 6.5 µM; actives 0.48% (n = 360,000); P32245;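 active = inhibition above its plate's cutoff, the mean of tested wells on that plate plus 3 SD, cut at about 29% in these data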
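Material – human MC4R-expressing U2OS cells · Repeats – no replicates · Detection – TR-FRET with Eu-cAMP and labeled anti-cAMP, 671 nm · Times – compound 30 min, challenge 1 h, detection 1 h · Compound – single nominal compound dose of 6.5 µM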
U2OS cAMP counter: U2OS forskolin cAMP inhibition counter-screen; shares compounds with MC4R antag cAMP; parental U2OS, LANCE TR-FRET; inhibition, % at 6.5 µM; actives 26% (n = 1,600); AID 602193;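 active = mean inhibition over triplicates above the low-control well mean plus 3 SD, set per campaign, cut at about 13% in these data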;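 note: signal is single emission at 671 nm which falls as cellular cAMP rises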
MC4R cAMP antag: human MC4R cAMP antagonism confirmation; actives 27% (n = 1,600); inhibition, % at 6.5 µM; MC4R-expressing cells, MTII-stimulated cAMP, TR-FRET; shares compounds with MC4R antag cAMP; in the data active = inhibition above about 29%
Each line names hits and unclear results; the compound was inactive in the other large screens (follow-up assays come after a bar, where shown). The list is not random: actives were taken first. Their share in the collection is about 2.5%.

O=C(O)c1cccnc1SCC(=O)N1CCCCCC1	none
COC(=O)c1ccc(C2c3[nH]c4ccccc4c3C[C@H]3C(=O)N(C4CCN(Cc5ccccc5)CC4)CC(=O)N23)cc1 (stereo not given in full)	MC4R antag cAMP 36.9 | U2OS cAMP counter inactive | MC4R cAMP antag inactive
CC(=O)NS(=O)(=O)c1ccc(N=c2ssc3c2-c2cc(C)c(C)cc2NC3(C)C)cc1	MC4R antag cAMP 31 | U2OS cAMP counter inactive | MC4R cAMP antag inactive
CCOC(=O)[C@]12CCCCC/C=C\1N(CCc1ccc(Cl)cc1)C(=O)[C@H]2CC(=O)N1CCSCC1	none (no result: A1 inh, MC4R ag barr, NTR1 agonist, Exocytosis inh, MC4R antag cAMP)
O=C(O)CCn1c(-c2ccccn2)nc2ccccc21	MC4R antag cAMP 29 | U2OS cAMP counter inactive | MC4R cAMP antag inactive
Cn1c(N)c(C(=O)COC(=O)c2cc(-c3ccccc3)nc3ccccc23)c(=O)n(Cc2ccccc2)c1=O	none (no result: sPLA2-III inh)
COc1ccc(CN2CCC[C@]3(N[C@H](c4ccccc4)[C@@H]4C(=O)N(Cc5ccccc5)C(=O)[C@@H]43)C2=O)cc1	MC4R antag cAMP 29 (no result: A1 inh, NTR1 agonist) | U2OS cAMP counter inactive | MC4R cAMP antag inactive
COc1ccc(CC(=O)Oc2ccc(C(C)(C)C)cc2)cc1S(=O)(=O)N1CCOCC1	MC4R antag cAMP 31.9 | U2OS cAMP counter inactive | MC4R cAMP antag inactive
CC1CCC2(CCC(=O)N2CCCOC(=O)Nc2cccc(C(F)(F)F)c2)CC1 (stereo not given)	none (no result: A1 inh, MC4R ag barr, NTR1 agonist, Exocytosis inh, MC4R antag cAMP)
CC(C)CN(CC(C)C)C(=O)c1cn(C(C)c2ccccc2)nn1 (stereo not given)	none (no result: A1 inh, MC4R ag barr, NTR1 agonist, Exocytosis inh, MC4R antag cAMP)
COc1ccc(C(=O)/C=C/C(=O)N(CC(=O)NC2CCCCC2)Cc2ccc(F)cc2)c(O)c1	MC4R antag cAMP 28.6 (no result: A1 inh, NTR1 agonist) | U2OS cAMP counter inactive | MC4R cAMP antag inactive
COC(=O)[C@]12C[C@H](CC(=O)NCc3ccc(OC)c(OC)c3)C(=O)N(Cc3ccco3)C1=C[C@H](C1CCCC1)O[C@@H]2C	none (no result: A1 inh, MC4R ag barr, NTR1 agonist, Exocytosis inh, MC4R antag cAMP)
CCC(=O)Nc1sc(C(=O)Nc2ccccc2F)c(C)c1C(=O)OC	none
CC(C)C[C@H](NC(=O)c1[nH]cnc1C(=O)Nc1ccc(CNC(=O)OC(C)(C)C)cc1)C(=O)OC(C)(C)C	none
O=C(NCC(=O)N1CCN(S(=O)(=O)/C=C/c2ccccc2)CC1)c1ccc(Cl)cc1	MC4R antag cAMP 31.1 | U2OS cAMP counter inactive | MC4R cAMP antag inactive
CCCC1CCC2(CC1)CCC2OC(=S)NCCc1ccc(Cl)cc1 (stereo not given)	none (no result: A1 inh, MC4R ag barr, NTR1 agonist, Exocytosis inh, MC4R antag cAMP)
Cc1ccc(CN(C)C(=O)COC(=O)CSc2ccc(C(N)=O)cc2[N+](=O)[O-])cc1	MC4R antag cAMP 38 | U2OS cAMP counter 14 | MC4R cAMP antag 35
O=C(CCN1C(=O)S/C(=C\c2ccccc2)C1=O)N1CCCCC1	none
CC(OC(=O)c1cccc(N2C(=O)c3ccccc3C2=O)c1)C(=O)Nc1ccc(N(C)C)cc1 (stereo not given)	MC4R antag cAMP 32.7 | U2OS cAMP counter inactive | MC4R cAMP antag inactive
COC(=O)[C@]12C[C@H](CC(=O)NCc3cccc(C(F)(F)F)c3)C(=O)N(CCc3ccc(OC)c(OC)c3)C1=C[C@H](C1CCCC1)O[C@@H]2C	none (no result: A1 inh, MC4R ag barr, NTR1 agonist, Exocytosis inh, MC4R antag cAMP)
COc1ccc(-c2c3c([nH]c(=S)c2C#N)CCC3)cc1	MC4R antag cAMP 88 (no result: A1 inh, NTR1 agonist) | U2OS cAMP counter 20 | MC4R cAMP antag 35
O=C1c2cccc([N+](=O)[O-])c2C(=O)N1c1ccccc1	MC4R antag cAMP 30.5 | U2OS cAMP counter inactive | MC4R cAMP antag inactive
CCOc1cc(C(=O)NCC(C)(C)CNC(=O)c2cc(OCC)c(OCC)c(OCC)c2)cc(OCC)c1OCC	MC4R antag cAMP 30 | U2OS cAMP counter inactive | MC4R cAMP antag inactive
NS(=O)(=O)c1ccc(NS(=O)(=O)c2ccc3c(c2)OCCO3)cc1	MC4R antag cAMP 29.7 | U2OS cAMP counter inactive | MC4R cAMP antag inactive
COc1cc(OC)c(C(=O)NNC(=S)NC2CCCCC2)cc1OC	none
Cn1c(=O)c2c(-c3ccccc3)n(-n3cnnc3)cc2n(C)c1=O	MC4R antag cAMP 28.7 | U2OS cAMP counter inactive | MC4R cAMP antag inactive
Cc1cccc(C2Nc3ccccc3C(=O)N2CCc2ccccc2)n1 (stereo not given)	none
C=CC(=O)N1C/C(=C/c2ccc(F)cc2)C(=O)/C(=C\c2ccc(F)cc2)C1	Exocytosis inh 94, MC4R antag cAMP 40 (no result: A1 inh, NTR1 agonist) | U2OS cAMP counter 28 | MC4R cAMP antag inactive
CNC[C@H](Cc1ccccc1)NC[C@@H](Cc1cccc2ccccc12)NCCc1ccc(C)cc1	MC4R antag cAMP 31.5 | U2OS cAMP counter inactive | MC4R cAMP antag inactive
CC(C)c1ccc(OC[C@@H](O)CN2CCC(C(O)(c3ccccc3)c3ccccc3)CC2)cc1	none (no result: A1 inh, MC4R ag barr, NTR1 agonist, Exocytosis inh, MC4R antag cAMP)
C=CCCC(=O)N1CCC(C(=O)NC2CCCc3ccccc32)CC1 (stereo not given)	none (no result: A1 inh, MC4R ag barr, NTR1 agonist, Exocytosis inh, MC4R antag cAMP)
Cc1ccc(S(=O)(=O)N2CCOCC2)cc1NC(=O)CN1CCN(C)CC1	none
COc1ccc(OC)c(C2C(C(=O)Nc3nc4ccccc4s3)=C(C)NC3=C2C(=O)CCC3)c1 (stereo not given)	MC4R antag cAMP 33 | U2OS cAMP counter inactive | MC4R cAMP antag 43
CCOc1cc(/C=C2\C(=O)ON=C2c2ccccc2)ccc1OC	none
N/C(CC(=O)Nc1ccc(F)c(Cl)c1)=N\OC(=O)c1cccs1	MC4R antag cAMP 36 | U2OS cAMP counter inactive | MC4R cAMP antag inactive
CO[C@@H]1[C@H](O)CC[C@]2(O)CN(c3ccc(F)cc3)[C@](C)([C@H](O)CC=C(C)C)[C@@H]12	none (no result: A1 inh, MC4R ag barr, NTR1 agonist, Exocytosis inh, MC4R antag cAMP)
CN1CCc2c(n(CC(O)CNCc3ccccc3)c3ccccc23)C1=O (stereo not given)	none
CCOc1ccc(CN2CCCC(N3CCN(c4ccc(OC)cc4)CC3)C2)cc1 (stereo not given)	none
Cc1cc(NS(=O)(=O)c2ccc(NC(=O)COc3ccc(Cl)c(C)c3)cc2)no1	none (no result: A1 inh)
CCN(c1ccccc1)S(=O)(=O)c1cc(C(=O)OC2CCOC2=O)ccc1C (stereo not given)	MC4R antag cAMP 39.9 | U2OS cAMP counter 23.5 | MC4R cAMP antag 37.1
COC(=O)C1=C(C)N(CCCC(=O)O)C(=O)NC1c1ccc(Cl)cc1 (stereo not given)	none
CCOC(=O)C(=O)Nc1cccc(C(=O)OCC)c1	MC4R antag cAMP 29 | U2OS cAMP counter inactive | MC4R cAMP antag inactive
O=S(=O)(/C(=C/c1ccc(C(F)(F)F)cc1)c1nc2ccccc2[nH]1)c1ccccc1	MC4R antag cAMP 35 (no result: NTR1 agonist) | U2OS cAMP counter 13 | MC4R cAMP antag 48
Cc1csc(C(C)N(C)C(=O)CCc2nnc(CCc3ccccc3)o2)n1 (stereo not given)	MC4R antag cAMP 28.7 | U2OS cAMP counter inactive | MC4R cAMP antag inactive
CNCCNC[C@H](Cc1cccc2ccccc12)NCCc1ccccc1	none
